# Sampled rows, rich in hits. Any-hit rate of the full collection: about 4.9%.
# STAT1 act – activators of IFN-gamma induced STAT1 signaling | NIH 3T3 STAT1-luciferase reporter, luminescence; 100% = IFN-gamma alone, no compound | activation (% of control), % at 5.5 µM | 2.6% of 200,000 active | AID 932;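 active = activation above the screen-wide mean activation plus 3 SD, cut at about 130% in these data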
# FLuc inhib CS – inhibits firefly luciferase, flagging false hits in luciferase inhibition screens | inhibition, % at 10 µM | AID 1006 | 1.5% of 200,000 active | ATPLite firefly luciferase biochemical luminescence, 10 min | P08659;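 active = inhibition above about 50% when tested at 10 µM, limit read from the data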
# Target sequence (P08659 whole entry, looked up): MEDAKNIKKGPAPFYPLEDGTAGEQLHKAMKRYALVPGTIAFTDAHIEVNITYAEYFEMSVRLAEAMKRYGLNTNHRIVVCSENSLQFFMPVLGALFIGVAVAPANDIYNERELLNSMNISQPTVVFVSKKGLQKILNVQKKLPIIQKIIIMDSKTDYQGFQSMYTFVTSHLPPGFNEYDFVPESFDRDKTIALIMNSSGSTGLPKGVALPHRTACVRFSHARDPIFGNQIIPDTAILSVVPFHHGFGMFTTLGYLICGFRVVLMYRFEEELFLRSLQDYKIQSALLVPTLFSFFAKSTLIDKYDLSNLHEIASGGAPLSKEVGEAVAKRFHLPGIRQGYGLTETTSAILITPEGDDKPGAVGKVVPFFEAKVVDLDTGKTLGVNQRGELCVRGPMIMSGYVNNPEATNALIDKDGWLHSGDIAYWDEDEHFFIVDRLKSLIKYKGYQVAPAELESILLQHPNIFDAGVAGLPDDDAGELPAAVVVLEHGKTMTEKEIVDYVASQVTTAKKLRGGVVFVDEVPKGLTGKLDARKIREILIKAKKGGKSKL
# STAT3 act – increases IL-6 driven STAT3 reporter signal | U3A cells, IL-6 STAT3-luciferase reporter, luminescence; 100% = signal with IL-6 EC80 alone | activation (% of control), % at 5.6 µM | 0.91% of 190,000 active;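 active = activation above the screen-wide mean of compound activation plus 3 SD, cut at about 130% in these data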
#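 Test system: STAT3-luciferase reporter U3A cells; Detection: reporter luminescence signal; Times: 1 h compound pre-exposure, 6 h IL-6 stimulation, 37 °C; Benchmarks: IL-6-only high control; Also added: IL-6 stimulus at 33 ng/mL final.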
# FLuc act counter – firefly luciferase counter-screen for stimulation assays. activation factor at 10 µM. P08659. 200,000 tested, under 10 active. AID 1027. ATPlite luciferase biochemical, luminescence, 10 min; 0 = ATP-free wells, 1 = DMSO control;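 active = luciferase activation factor, scaled between plate controls, of at least 2 with compound at 10 µM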
#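 test system = cell-free luciferase reagent | medium = PBS as buffer for the ATP substrate | dosing = test compounds dosed from 2 mM stocks in 100% DMSO | incubation = 10 min at ambient temperature | detection = luminescence measurement of luciferase light output | benchmarks = low control with PBS replacing ATP, high control enzyme plus ATP without compound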
# STAT1 blocker – reduces IFN-gamma driven STAT1 reporter signal; inhibition, % at 5.5 µM; NIH 3T3 STAT1-luciferase reporter, luminescence; AID 920; 0.35% of 200,000 active;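 active = inhibition above a set limit, the mean inhibition across all tested compounds plus 3 SD, cut at about 34% in these data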
# STAT3 inh-1 – STAT3 signaling inhibition. U3A cells, IL-6 STAT3-luciferase reporter, luminescence; host cell line lacks STAT1. inhibition, % at 5.5 µM. 0.89% of 190,000 active;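 active = inhibition above the mean inhibition across all screened compounds plus 3 SD, cut at about 44% in these data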
# STAT3 inh-2 – confirmation of STAT3 signaling inhibitors. shares compounds with STAT3 inh-1. U3A cells, IL-6 STAT3 luciferase reporter, luminescence; cell line lacks STAT1. inhibition, % at 5.7 µM. 45% of 1,200 active. AID 1265;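 active = inhibition above the hit cutoff computed for the primary STAT3 screen, cut at about 44% in these data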
# NFkB inh STAT3ct – NF-kappaB inhibition in STAT3 inhibitor counter-screen; 36% of 1,200 active; AID 1308; inhibition, % at 5.7 µM; HEK293T NF-kB luciferase reporter, TNF-alpha induced; shares compounds with STAT3 inh-1;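 active = inhibition above the mean of solvent-only control wells plus 3 SD, cutoff set per campaign, cut at about 13% in these data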
# STAT1 inh 2 – STAT1 inhibition in STAT3 inhibitor counter-screen. shares compounds with STAT3 inh-1. NIH 3T3 STAT1-luciferase reporter, IFN-gamma induced, luminescence. AID 1317. inhibition, % at 5.7 µM. 27% of 1,200 active;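 active = inhibition above the mean plus 3 SD of solvent-only control wells, limit set per screening run, cut at about 16% in these data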
# Hits are given with their value; n = inactive; x = not tested or not shown.
SMILES,STAT1 act,FLuc inhib CS,STAT3 act,FLuc act counter,STAT1 blocker,STAT3 inh-1,STAT3 inh-2,NFkB inh STAT3ct,STAT1 inh 2
CC(C)CC(=O)Nc1ccc(-c2cn3ccsc3n2)cc1,n,92,n,n,n,46,n,n,n
COc1ccc(C(=O)/C=C/Nc2cccc(O)c2)cc1,n,95.2,n,n,n,93.1,80.4,15.8,n
COc1ccc(C2SCC(=O)N2CCc2ccc(OC)c(OC)c2)cc1 (stereo not given),n,n,n,n,n,45.3,43.4,14.9,16.4
CCc1ccc(NC(=O)CSc2nc3ccccc3c(=O)n2CCCC(=O)NCCCN2CCOCC2)cc1,n,n,n,n,n,n,x,x,x
CN(/N=C/c1ccncc1)C1=NS(=O)(=O)c2ccccc21,n,n,n,n,n,n,x,x,x
Cc1cc2nc(N3C(=O)CNC3=S)sc2cc1C,n,82,n,n,n,48,n,n,n
O=C1c2ccccc2C(=O)C1c1nccc2ccccc12,n,89.9,n,n,n,62.5,n,48.9,n
c1ccc(C2=NNC(=NC3CC3)SC2)cc1,n,62.1,n,n,n,74.3,n,n,n
O=C(Nc1cccc(Br)c1)c1ccc(Cl)c(S(=O)(=O)N2CCOCC2)c1,n,n,n,n,n,72.9,65.9,15.4,n
Cc1ccc(C2=NNC(=Nc3ccc(F)cc3)SC2)cc1,n,n,n,n,n,n,x,x,x
CCc1ccc(OCC(=O)Nc2ncn[nH]2)cc1,n,n,n,n,n,n,x,x,x
O=C(Nc1ccc(SC(F)F)cc1)c1ccc2nccnc2c1,n,n,n,n,n,48,n,n,n
O=C(NC(=S)Nc1ccc(N2CCCCC2)c(Cl)c1)c1ccc2c(c1)OCCO2,n,n,n,n,n,64,66,22,n
Cc1ccc(-c2nnc(SCC(=O)Nc3ccccc3F)o2)cc1,n,n,n,n,n,56,n,n,n
COc1ccccc1OCC(=O)c1[nH]c(C)c(C(C)=O)c1C,n,n,n,n,n,55.8,46.3,n,n
CCCCOc1ncnc2c1[nH]c1ccccc12,n,n,n,n,n,50.1,n,19.1,25.0
CN(C)S(=O)(=O)c1cccc(C(=O)Nc2ccccc2)c1,n,n,n,n,n,n,x,x,x
COc1ccc(C(=O)NC(=S)Nc2ccc3c4c(cccc24)CC3)cc1OC,n,n,n,n,n,n,x,x,x
CC(=O)Nc1cccc2c1C(=O)N(c1ccc(OC(C)=O)cc1)C2=O,n,n,n,n,n,n,x,x,x
O=C(COC(=O)CNC(=O)c1ccc(Cl)cc1)Nc1ccc(Cl)cc1C(F)(F)F,n,n,n,n,n,n,x,x,x
CCCc1nnc(NC(=O)OCC)s1,n,n,n,n,n,n,x,x,x
CC(Oc1ccc(Cl)cc1Cl)C(=O)Nc1ccc2oc(-c3ccncc3)nc2c1 (stereo not given),n,n,n,n,n,50,50,n,n
N/C(=N\OC(=O)C1CCCCC1)c1cccnc1,n,n,n,n,n,n,x,x,x
Cc1cc(C(=O)CSc2nnc(N)s2)c(C)n1Cc1ccco1,n,80.5,n,n,n,46.3,n,n,n
COc1cccc(NC(=O)CN(C)C(C)C(=O)Nc2cc([N+](=O)[O-])ccc2Cl)c1 (stereo not given),n,n,n,n,n,n,x,x,x
SMILES,STAT1 act,FLuc inhib CS,STAT3 act,FLuc act counter,STAT1 blocker,STAT3 inh-1,STAT3 inh-2,NFkB inh STAT3ct,STAT1 inh 2
CNS(=O)(=O)c1ccc(C)c(S(=O)(=O)NC)c1,n,n,n,n,n,n,x,x,x
Cc1cc(=O)oc2cc(N3C(=O)CC(Cc4ccccc4)C3=O)ccc12 (stereo not given),n,n,n,n,n,n,x,x,x
Cc1ccc(C(=O)NC(=S)Nc2cc(-c3nc4ccccc4s3)ccc2C)cc1,n,n,n,n,n,n,x,x,x
O=C(N/N=C/C=C/c1ccccc1)c1ccccc1Br,n,n,n,n,n,n,x,x,x
CC(C)CC(=O)Nc1cc2nn(-c3ccccc3)nc2cc1Cl,n,n,n,n,n,n,x,x,x
CCOc1nc2c(c(=O)n(C)c(=O)n2C)n1Cc1ccccc1Cl,n,n,n,n,n,46,n,n,n
CCOc1ccc(-c2nnc(SCC(=O)Nc3cc(C)on3)o2)cc1,n,n,n,n,n,49,n,16,n
COc1ccc(-c2ccc(-c3noc(-c4ccco4)n3)c(OC)n2)cc1,n,n,n,n,n,n,x,x,x
CSc1ccc(CN2CCN(C(=O)c3ccncc3)CC2)cc1,n,n,n,n,n,n,x,x,x
CCOc1cccc(/C=C/C(=O)O)c1,n,n,n,n,n,n,x,x,x
CC(=O)Nc1cccc(NC(=O)C(=O)c2cn(CC(=O)N3CCCCC3)c3ccccc23)c1,n,n,n,n,n,n,x,x,x
Cn1cc(CN2CCCC(CO)(Cc3ccccc3)C2)cn1 (stereo not given),n,n,n,n,n,n,x,x,x
CCCCN(C)C(=O)c1cc2cc3ccc(OC)cc3nc2s1,n,85,n,n,n,50,n,n,n
Cc1cccc(OCC(=O)Nc2ccc(N3CCN(C(=O)c4ccco4)CC3)cc2)c1,n,n,n,n,n,54,49,n,17
Cc1cc(C(=O)COc2cccnc2[N+](=O)[O-])c(C)n1-c1ccccc1,n,n,n,n,n,59.9,n,n,n
Cc1ccccc1NC(=O)c1cnc2ccccn2c1=O,n,82.3,n,n,n,72.3,n,n,n
CCc1ccc(OCc2nc(-c3ccccn3)no2)c(Br)c1,n,55,n,n,n,56,n,n,n
Cc1ccc(NC(=S)NNC(=O)c2ccccc2O)c(C)c1,n,n,n,n,n,n,x,x,x
Cc1ccc(NC(=O)Cn2cccc2)cc1,n,n,n,n,n,n,x,x,x
Cc1nc2nc(-c3ccc(Cl)cc3)cn2nc1C,n,n,n,n,n,66,n,n,n
COc1ccc(-c2cc3nc(C)cc(N)n3n2)cc1,n,95,n,n,n,69,n,n,n
Cc1cc(C(=O)C(C)Sc2cccc[n+]2[O-])c(C)n1-c1ccc(Cl)cc1 (stereo not given),n,n,n,n,n,n,x,x,x
Cc1noc(C)c1COC(=O)c1ccc(-c2nc3ccccc3s2)s1,n,n,n,n,n,n,x,x,x
